Reference: ChEMBL document CHEMBL1208709, “Synthesis and pharmacological evaluation of 1,1,3-substituted urea derivatives as potent TNF-alpha production inhibitors” (2010)
Active and inactive are the calls of the source. The calls are words filed in the database; no cut-off is given here.

These compounds were tested on Rattus norvegicus (assay: Antiinflammatory activity in po dosed Lewis rat assessed as inhibition of LPS-induced TNFalpha production administered 30 mins prior to LPS challenge measured after 1.5 hrs).
Assay type: functional
Outline: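 Overnight-fasted male Lewis rats (seven weeks old) were dosed orally at 0.1, 0.3, 1 and 3 mg/kg, 30 min before IV LPS (E. coli 055:B5 in saline). Serum TNF-α was measured by ELISA 1.5 h post-LPS, five rats per group, mean ± SEM. Dunnett's t-test versus vehicle; ED₅₀ taken from the dose-response.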

Compared with `O=C(NCCCc1ccncc1)N(CCCC1CCCCC1)CCC1CCCCC1`, `CCCCCN(CCC12CC3CC(CC(C3)C1)C2)C(=O)NCCCc1ccncc1` is 5-fold higher in ED50: 0.34 mg/kg for the first, 1.7 mg/kg for the second.

The compounds below were run on Rattus norvegicus (assay: Antiinflammatory activity in Lewis rat assessed as inhibition of LPS-induced TNFalpha production at 2 mg/kg, po administered 30 mins prior to LPS challenge measured after 1.5 hrs).
Assay type: functional

Compared with `O=C(NCCCc1ccncc1)N(CCCN1CCOCC1)CCC1CCCCC1`, `O=C(NCCCc1ccncc1)N(CCC1CCCCC1)CCN1CCOCC1` is higher in inhibition in vivo at 2 mg/kg: 43% for the first, 50% for the second.

First: CCOCCN(CCC1CCCCC1)C(=O)NCCCc1ccncc1
Second: COCCOCCN(CCC1CCCCC1)C(=O)NCCCc1ccncc1
The inhibition in vivo at 2 mg/kg of the first is lower: 4% for the first, 14% for the second.

First: O=C(NCCCc1ccncc1)N(CCN1CCOCC1)CCN1C2CCC1CC2
Second: O=C(NCCCc1ccncc1)N(CCC1CC2CCC1C2)CCN1CCOCC1 (stereo unspecified)
The inhibition in vivo at 2 mg/kg of the first is lower: 8% for the first, 55% for the second.

Going from `CCCCN(CCN1CCOCC1)C(=O)NCCCc1ccncc1` to `CCCCN(CCCN1CCOCC1)C(=O)NCCCc1ccncc1`, the inhibition in vivo at 2 mg/kg rises from 21% to 32%.

Compared with `CCCCN(CCCOC)C(=O)NCCCc1ccncc1`, `COCCCN(CCC1CC2CCC1C2)C(=O)NCCCc1ccncc1` (stereo unspecified) is lower in inhibition in vivo at 2 mg/kg: 21% for the first, 10% for the second.

Going from `O=C(NCCCc1ccncc1)N(CCCC1CCCCC1)CCC1CCCC1` to `O=C(NCCCc1ccncc1)N(CCCC1CCCCC1)CCC1CCCCC1`, the inhibition in vivo at 2 mg/kg rises from 87% to 92%.

`O=C(NCCCc1ccncc1)N(CCCN1CCOCC1)CCC12CC3CC(CC(C3)C1)C2` and `O=C(NCCCc1ccncc1)N(CCN1CCOCC1)CCC12CC3CC(CC(C3)C1)C2` are the same in inhibition in vivo at 2 mg/kg: 45% for the first, 45% for the second.

First: O=C(NCCCc1ccncc1)N(CCC1CCCCC1)CCN1C2CCC1CC2
Second: O=C(NCCCc1ccncc1)N(CCC1CCCCC1)CCC1CCCCC1
The inhibition in vivo at 2 mg/kg of the first is lower: 48% for the first, 91% for the second.

Compared with `O=C(NCCCc1ccncc1)N(CCCC1CCCCC1)CC1CCCCC1`, `O=C(NCCCc1ccncc1)N(CCC1CCCCC1)CCC1CCOCC1` is lower in inhibition in vivo at 2 mg/kg: 71% for the first, 38% for the second.

First: O=C(NCCCc1ccncc1)N(CCCN1CCOCC1)CCC1CC2CCC1C2 (stereo unspecified)
Second: CCCCCN(CCC12CC3CC(CC(C3)C1)C2)C(=O)NCCCc1ccncc1
The inhibition in vivo at 2 mg/kg of the first is lower: 44% for the first, 72% for the second.

In the case of `CCCCN(CCOCC)C(=O)NCCCc1ccncc1`, the inhibition is reported as “inactive”.
With `COCCCN(CCC1CCCCC1)C(=O)NCCCc1ccncc1` the inhibition was “inactive”.
For `O=C(NCCCc1ccncc1)N(CCC1CCOCC1)CCN1CCOCC1`, the inhibition was “inactive”.
With `CCOCCN(CCC1CC2CCC1C2)C(=O)NCCCc1ccncc1` (stereo unspecified) the inhibition was “inactive”.
